ChEMBL document CHEMBL3124806, “Imidazopyridine-fused [1,3]-diazepinones: synthesis and antiproliferative activity” (Eur J Med Chem, 2014)
Calls of active or inactive are those of the source. The rule behind the calls is not given here.

Legend:
[1] = biological target: Glycogen synthase kinase-3 beta (Homo sapiens) (UniProt P49841); assay: Inhibition of human GSK3 beta at 10 uM
Summary of the method: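 Kinase selectivity panel of 19 protein tyrosine kinases and 30 serine/threonine kinases, run by a contract lab (CEREP). Each compound was tested at a single dose of 10 μM in duplicate.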

MDA-MB-435 [2] = assay: Induction of apoptosis in human MDA-MB-435 cells assessed as chromatin condensation at 5 uM after 20 hrs by Hoechst 33342 staining-based phase-contrast microscopy; type: functional, cell-based
MDA-MB-435 [3] = assay: Induction of apoptosis in human MDA-MB-435 cells assessed as alterations in stress action fibre aggregation at 5 uM after 20 hrs by Hoechst 33342 staining-based […] microscopy; type: functional, cell-based
Summary of the method: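 MDA-MB-435 cells were grown for 24 h, then treated with or without 5 μM compound for 20 h. Cells were fixed for 20 min and permeabilised with 0.2% Triton X-100 for 4 min at room temperature. Actin was stained with a mouse anti-actin antibody and an Alexa Fluor 568 anti-mouse antibody, each for 1 h at RT. Nuclei were counterstained with Hoechst 33342, and cells were imaged by confocal microscopy.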

SK-MEL-2 [4] = assay: Cytotoxicity against human SK-MEL-2 cells assessed as cell growth at 10 uM after 48 hrs by MTT assay relative to untreated control; type: functional; settings: SK-MEL-2, 48 h, read-out: Activity
Summary of the method: (§1)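 Melanoma lines grown at 37 °C in humidified 5% CO2: MDA-MB-435 in DMEM/Ham's F12 1:1 with 10% FCS and antibiotics, SK-MEL-2 in RPMI-1640 with 10% FCS. Cells plated 24 h, then exposed 48 h to 100–0.01 µM (dilutions from fresh 100 µM stock in medium). MTT 0.5 mg/mL added for 4 h, crystals dissolved in EtOH/DMSO 1:1, absorbance read at 540 nm. Mean ± SD of three independent experiments.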

MDA-MB-435 [5] = assay: Cytotoxicity against human MDA-MB-435 cells assessed as cell growth at 10 uM after 48 hrs by MTT assay relative to untreated control; type: functional; settings: MDA-MB-435, 48 h, read-out: Activity; summary of the method: as §1
MDA-MB-468 = assay: Cytotoxicity against human MDA-MB-468 cells after 48 hrs by SRB assay; type: functional; settings: MDA-MB-468, 48 h
Summary of the method: (§2)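 NCI-60 five-dose screen: cells exposed continuously for 48 h across 100 to 0.01 µM. Growth or viability estimated by sulforhodamine B protein staining, read spectrophotometrically against untreated controls; IC50 taken from the dose-response.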

MDA-MB-231 = assay: Cytotoxicity against human MDA-MB-231 cells after 48 hrs by SRB assay; type: functional; settings: MDA-MB-231, 48 h; summary of the method: as §2
[6] = Cytotoxicity against human UO31 cells after 48 hrs by SRB assay; type: functional; settings: UO-31, 48 h
Summary of the method: (§3)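 NCI-60 five-dose mode on the full human tumour line panel. Concentrations ran from 100 to 0.01 µM with 48 h continuous exposure. Growth was estimated by SRB protein staining against untreated controls, and IC50 values were derived from the dose–response.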

RXF 393 = assay: Cytotoxicity against human RXF393 cells after 48 hrs by SRB assay; type: functional; settings: RXF 393, 48 h; summary of the method: as §2
786-0 = assay: Cytotoxicity against human […] cells after 48 hrs by SRB assay; type: functional; settings: 786-0, 48 h
Summary of the method: (§4)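 NCI-60 five-dose testing, 100 to 0.01 µM, under a 48 h continuous-exposure protocol. Growth estimated by SRB protein assay, read spectrophotometrically against untreated controls; IC50 derived from the dose-response.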

OVCAR-8 = assay: Cytotoxicity against human OVCAR8 cells after 48 hrs by SRB assay; type: functional; settings: OVCAR-8, 48 h; summary of the method: as §2
IGROV-1 = assay: Cytotoxicity against human IGROV1 cells after 48 hrs by SRB assay; type: functional; settings: IGROV-1, 48 h; summary of the method: as §4
SK-MEL-28 = assay: Cytotoxicity against human SK-MEL-28 cells after 48 hrs by SRB assay; type: functional; settings: SK-MEL-28, 48 h; summary of the method: as §2
SF-539 = assay: Cytotoxicity against human SF539 cells after 48 hrs by SRB assay; type: functional; settings: SF-539, 48 h; summary of the method: as §2
SW-620 = assay: Cytotoxicity against human SW620 cells after 48 hrs by SRB assay; type: functional; settings: SW-620, 48 h; summary of the method: as §3
HCT-116 = assay: Cytotoxicity against human HCT116 cells after 48 hrs by SRB assay; type: functional; settings: HCT-116, 48 h; summary of the method: as §4
HCC 2998 = assay: Cytotoxicity against human HCC2998 cells after 48 hrs by SRB assay; type: functional; settings: HCC 2998, 48 h; summary of the method: as §4
NCI-H460 = assay: Cytotoxicity against human NCI-H460 cells after 48 hrs by SRB assay; type: functional; settings: NCI-H460, 48 h; summary of the method: as §2
NCI-H23 = assay: Cytotoxicity against human NCI-H23 cells after 48 hrs by SRB assay; type: functional; settings: NCI-H23, 48 h; summary of the method: as §2
NCI-H322M = assay: Cytotoxicity against human NCI-H322M cells after 48 hrs by SRB assay; type: functional; summary of the method: as §2
NCI-H226 = assay: Cytotoxicity against human NCI-H226 cells after 48 hrs by SRB assay; type: functional; settings: NCI-H226, 48 h; summary of the method: as §2
SR = assay: Cytotoxicity against human SR cells after 48 hrs by SRB assay; type: functional; summary of the method: as §3
CCRF-CEM = assay: Cytotoxicity against human CCRF-CEM cells after 48 hrs by SRB assay; type: functional; summary of the method: as §4
SK-MEL-2 [7] = assay: Cytotoxicity against human SK-MEL-2 cells assessed as reduction in cell growth at 1 to 10 uM after 48 hrs by MTT assay relative to untreated control; type: functional; design: scale not given: the % may be the effect or the level left; summary of the method: as §1
[8] = read-out: LC50 (the source's name)

Chain of Glycogen synthase kinase-3 beta (Homo sapiens) (P49841 whole entry, looked up): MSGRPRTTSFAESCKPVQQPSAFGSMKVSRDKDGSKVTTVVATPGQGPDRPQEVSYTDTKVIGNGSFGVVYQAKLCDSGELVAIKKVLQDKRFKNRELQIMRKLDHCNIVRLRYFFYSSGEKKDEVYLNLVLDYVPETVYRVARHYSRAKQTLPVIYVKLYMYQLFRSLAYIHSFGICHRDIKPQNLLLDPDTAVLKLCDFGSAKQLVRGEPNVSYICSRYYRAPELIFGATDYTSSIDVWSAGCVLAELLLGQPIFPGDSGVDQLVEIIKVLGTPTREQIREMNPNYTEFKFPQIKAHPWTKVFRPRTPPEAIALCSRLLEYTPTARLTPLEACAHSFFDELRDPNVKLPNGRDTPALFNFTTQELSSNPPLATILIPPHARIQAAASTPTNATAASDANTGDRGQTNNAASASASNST

With `C[C@@H]1NC(c2ccc(Br)cc2)=Nc2nc3ccccn3c2C1=O` the inhibition [1] was “inactive”, the Activity (MDA-MB-435 [2]) was “Active” and the Activity (MDA-MB-435 [3]) was “Active”. For the same molecule, the growth at 10 µM (SK-MEL-2 [4]) was 32%, the growth at 10 µM (MDA-MB-435 [5]) was -15% and the GI50 (MDA-MB-468) was 1.98 µM. It also gave a TGI (MDA-MB-468) of 5.12 µM, a CC50 (MDA-MB-468; [8]) of over 100 µM and a GI50 (MDA-MB-231) of 6.08 µM. For the same molecule, the TGI (MDA-MB-231) was over 100 µM, the CC50 (MDA-MB-231; [8]) was over 100 µM and the GI50 [6] was 8.11 µM. It also gave a TGI [6] of over 100 µM, a CC50 [6, 8] of over 100 µM and a GI50 (RXF 393) of 10.2 µM. For the same molecule, the TGI (RXF 393) was 51.8 µM, the CC50 (RXF 393; [8]) was over 100 µM and the GI50 (786-0) was 28.3 µM. For the same molecule, the TGI (786-0) was over 100 µM, the CC50 (786-0; [8]) was over 100 µM and the GI50 (OVCAR-8) was 17 µM. The TGI (OVCAR-8) was over 100 µM, the CC50 (OVCAR-8; [8]) was over 100 µM and the GI50 (IGROV-1) was 51.9 µM. It also gave a TGI (IGROV-1) of over 100 µM, a CC50 (IGROV-1; [8]) of over 100 µM and a GI50 (SK-MEL-28) of 9.51 µM. For the same molecule, the TGI (SK-MEL-28) was over 100 µM, the CC50 (SK-MEL-28; [8]) was over 100 µM and the GI50 (SF-539) was 7.98 µM. The TGI (SF-539) was 85.3 µM, the CC50 (SF-539; [8]) was over 100 µM and the GI50 (SW-620) was 3.75 µM. The TGI (SW-620) was over 100 µM, the CC50 (SW-620; [8]) was over 100 µM and the GI50 (HCT-116) was 4.04 µM. The TGI (HCT-116) was over 100 µM, the CC50 (HCT-116; [8]) was over 100 µM and the GI50 (HCC 2998) was 21.9 µM. The TGI (HCC 2998) was over 100 µM, the CC50 (HCC 2998; [8]) was over 100 µM and the GI50 (NCI-H460) was 3.06 µM. For the same molecule, the TGI (NCI-H460) was over 100 µM, the CC50 (NCI-H460; [8]) was over 100 µM and the GI50 (NCI-H23) was 25.4 µM. It also gave a TGI (NCI-H23) of over 100 µM, a CC50 (NCI-H23; [8]) of over 100 µM and a GI50 (NCI-H322M) of 23.6 µM. For the same molecule, the TGI (NCI-H322M) was over 100 µM, the CC50 (NCI-H322M; [8]) was over 100 µM and the GI50 (NCI-H226) was 14.7 µM. The TGI (NCI-H226) was over 100 µM, the CC50 (NCI-H226; [8]) was over 100 µM and the GI50 (SR) was 2.42 µM. The TGI (SR) was over 100 µM, the CC50 (SR; [8]) was over 100 µM and the GI50 (CCRF-CEM) was 6.56 µM. The TGI (CCRF-CEM) was over 100 µM and the CC50 (CCRF-CEM; [8]) was over 100 µM.

Work on `C[C@@H]1NC(c2ccccc2)=Nc2nc3ccccn3c2C1=O` yielded an Activity (SK-MEL-2 [7]) of 20%.
